# Measured values from different studies.
# Each line is one published result; the experiments were not run side by side.
# Rock2: Rho-associated protein kinase 2 (Rock2, Rattus norvegicus, UniProt Q62868)
# PTGS2: Prostaglandin G/H synthase 2 (PTGS2, Homo sapiens, UniProt P35354)
# SIGMAR1: Sigma non-opioid intracellular receptor 1 (SIGMAR1, Cavia porcellus, UniProt Q60492)
# NPY2R: Neuropeptide Y receptor type 2 (NPY2R, Homo sapiens, UniProt P49146)
Structure (SMILES),target,test,system,conditions,inhibition
Cc1ccc(Nc2nccc(N(C)c3ccc4c(C)n(C)nc4c3)n2)cc1S(N)(=O)=O,Rock2,"enzyme activity, inhibitor",,10 µM,29%
CC/C(=N\NC(=O)NCc1cccc(O)c1)c1ccc(O)c(C)c1O,"NPM/ALK (Nucleophosmin/ALK tyrosine kinase receptor) (NPM1/ALK, Homo sapiens, UniProt P06748+Q9UM73)","enzyme activity, inhibitor",,0.1 µM,-0.4%
O=C(c1ccc(Cl)cc1)N(Cc1ccccc1)C1CCCCC1,"Alpha-2B adrenergic receptor (ADRA2B, Homo sapiens, UniProt P18089)",cell-free assay,,10 µM,7.2%
COc1ccc(-c2cc(=O)c3c(O)cc(O[C@@H]4O[C@H](CO)[C@@H](O)[C@H](O)[C@H]4O)cc3o2)cc1O,PTGS2,"enzyme activity, inhibitor",,7.81 µg/mL,100%
CN(Cc1ccc(NC(=O)C2=Cc3cc(-c4ccc(OCCCCCCCF)cc4)ccc3CCC2)cc1)C1CCOCC1,SIGMAR1,"ligand displacement, radioligand",,10 µM,14%
O=C(Nc1ccc(S(=O)(=O)N2CCC(Cl)CC2)cc1)c1ccc([N+](=O)[O-])o1,NPY2R,"ligand displacement, radioligand",,10 µM,4%
COc1cc([C@H]2OC[C@H]3[C@@H]2CO[C@@H]3c2cc(OC)c(O)c(OC)c2)cc(OC)c1O,PTGS2,"enzyme activity, inhibitor",,0.98 µg/mL,49.3%
CCN(Cc1ccccc1C(F)(F)F)C(=O)C1CCN(S(=O)(=O)c2ccc3[nH]ncc3c2)CC1,NPY2R,"ligand displacement, radioligand",,10 µM,3%
CNC(=O)c1cc(Oc2ccc(NC(=O)Nc3ccc(Cl)c(C(F)(F)F)c3)cc2)ccn1,Rock2,"enzyme activity, inhibitor",,0.3 µM,17%
CN(C)C1CCN(CC#Cc2nn(C3CCCC3)c3nc(NCc4ccccc4)ncc23)C1 (centres unmarked),"Ribosomal protein S6 kinase beta-1 (RPS6KB1, Homo sapiens, UniProt P23443)","enzyme activity, inhibitor, FRET",,1 µM,4%
CCN1CCN(Cc2ccc(NC(=O)c3ccc(C)c(Oc4ccnc5[nH]ccc45)c3)cc2C(F)(F)F)CC1,"Scaffold protein ILK (ILK, Homo sapiens, UniProt Q13418)","target engagement in cells, inhibitor, chemoproteomics",Huh-7,1 µM,-36.8%
O=c1cc(-c2ccc(O)c(O)c2)oc2cc(O)cc(O)c12,PTGS2,"enzyme activity, inhibitor",,0.49 µg/mL,45%
COc1ccc(CCC(C)N2CCc3cc(OC)c(OC)cc3C2)cc1 (centres unmarked),SIGMAR1,"ligand displacement, radioligand",,0.1 µM,11%
COc1cc(-c2cc(=O)c3c(O)cc(O)cc3o2)ccc1O,PTGS2,"enzyme activity, inhibitor",,0.49 µg/mL,0%
O=C1N=C(N2CCCCN2)S/C1=C\c1ccc(F)cc1O,NPY2R,"ligand displacement, radioligand",,10 µM,< 10%
C=C[C@@]1(C)C=C2CC[C@@H]3[C@](C)(CCC[C@@]3(C)C(=O)O)[C@H]2CC1,PTGS2,"enzyme activity, inhibitor",,0.49 µg/mL,7.14%
O=C(c1ccc(F)cc1)N(Cc1ccccc1)C1CCCCC1,NPY2R,cell-free assay,,10 µM,-14%
